The values below come from ChEMBL document CHEMBL3593166, “Hybrid chemistry. Part 4: Discovery of etravirine-VRX-480773 hybrids as potent HIV-1 non-nucleoside reverse transcriptase inhibitors” (Bioorg Med Chem, 2015).

Each structure is given as a SMILES string. pEC50, pIC50: −log10 of the molar value. Active and inactive are the calls of the source. The calls are words filed in the database; no cut-off is given here. Some results are limits rather than exact numbers.

Data set [1] relates to Human immunodeficiency virus 1. The data set can be described thus: Antiviral activity against HIV1 3B infected in human MT4 cells assessed as inhibition of virus-induced cytopathicity incubated for 4 days by MTT method. The data set is classed as functional, organism-based. To be noted: Human immunodeficiency virus 1, 3B, MT4, 96 h. The essentials: (§1)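 Virus stocks titrated in MT-4 cells as CCID50. MT-4 cells at 1 × 10^5 cells/mL infected at MOI 0.02 (HIV-1 IIIB or HIV-2 ROD), then plated immediately over serial compound dilutions (DMSO stocks, 50 mM or higher). After 4 days at 37 °C, viable cells counted by MTT. EC50 from means of at least three separate experiments.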

Data set [2] is described as follows: Selectivity index, ratio of CC50 for human MT4 cells to EC50 for HIV1 3B infected in human MT4 cells. Type of data set: toxicity, cell-based. To be noted: HIV1 3B infected MT4 cells, read-out: Ratio CC50/EC50. The essentials: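 SI calculated as CC50 in uninfected MT-4 cells divided by EC50 against WT HIV-1 IIIB. Both come from the 4-day MTT assays at 37 °C; infection was at MOI 0.02 with cells at 1 × 10^5 cells/mL.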

Data set [3] relates to Human immunodeficiency virus 2. The data set can be described thus: Antiviral activity against HIV2 ROD infected in human MT4 cells assessed as inhibition of virus-induced cytopathicity incubated for 4 days by MTT method. Type of data set: functional, organism-based. To be noted: Human immunodeficiency virus 2, ISOLATE ROD, MT4, 96 h. A digest of the protocol: as §1
Data set [4] concerns Human immunodeficiency virus 1. In words: Antiviral activity against HIV1 RES056 expressing reverse transcriptase K103N + Y181C mutant infected in human MT4 cells assessed as inhibition of virus-induced cytopathicity incubated for 4 days by MTT method. The data set is classed as functional, organism-based. Conditions: Human immunodeficiency virus 1, RES056, MT4, 96 h. A digest of the protocol: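 Serial compound dilutions in MT-4 cells (1 × 10^5 cells/mL) infected at MOI 0.02 with K103N+Y181C double-mutant HIV-1. Cells added to compound right after infection and incubated 4 days at 37 °C. Viable cells counted by MTT and EC50 derived. Cytotoxicity run in parallel on uninfected cells. Values are the mean of at least three experiments.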
(In general: Damage to the host cells serves as the signal in cytopathic effect assays.)

Data set [5] can be described thus: Cytotoxicity against human MT4 cells assessed as reduction in cell viability incubated for 4 days MTT method. Type of data set: cell-based. The essentials:
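Uninfected MT-4 cells at 1 × 10^5 cells/mL exposed to serial compound dilutions (DMSO stocks, 50 mM or higher) in parallel with the antiviral test. Viability read by MTT after 4 days at 37 °C. CC50 is the concentration lowering viability by 50%. Values are means of at least three experiments.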
On the technique in general: Tetrazolium dyes change colour on reduction, which living cells bring about.

Data set [6] addresses Human immunodeficiency virus type 1 reverse transcriptase (Human immunodeficiency virus 1, UniProt Q72547). The data set can be described thus: Inhibition of HIV1 recombinant wild type reverse transcriptase p66/p51 assessed as reduction in biotin deoxyuridine triphosphate (biotin-dUTP) incorporation using poly(rA)/oligo (dT)16 template and primer by spectrofluorometry.
The test system of data set [7] is Human immunodeficiency virus 1. The data set can be described thus: Antiviral activity against HIV1 3B infected in human MT4 cells […] at 100 fold antiviral EC50 level added 3 to 5 hrs post infection and measured 31 hrs post infection by p24 enzyme-linked immunosorbent assay. Type of data set: functional, organism-based. The essentials:
(§2)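 MT-4 cells infected with WT HIV-1 at m.o.i. 0.5; after 1 h adsorption, seeded at 45,000 cells/well, 37°C. Compounds added at 0, 1, 2, 3, 4, 5, 6, 7, 8, 9, 24 or 25 h post-infection. Reference agents at fixed levels (ETV 0.19 µM); hybrids at 100-fold their MT-4/MTT EC50. Virus production measured by p24 ELISA at 31 h post-infection.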

Data set [8] concerns Human immunodeficiency virus 1. In words: Antiviral activity against HIV1 3B infected in human MT4 cells […] added 3 to 5 hrs post infection and measured 31 hrs post infection by p24 enzyme-linked immunosorbent assay. Type of data set: functional, organism-based. The essentials:
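MT-4 cells infected with WT HIV-1 at m.o.i. 0.5 and allowed 1 h adsorption, then seeded at 45,000 cells/well at 37 °C. Compound added at set times from 0 to 25 h post-infection. Virus production read by p24 ELISA at 31 h post-infection.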

In data set [9] the test system is Human immunodeficiency virus 1. The data set can be described thus: Antiviral activity against HIV1 3B infected in human MT4 cells […] at 0.19 uM added 3 to 5 hrs post infection and measured 31 hrs post infection by p24 enzyme-linked immunosorbent assay. Type of data set: functional, organism-based. The essentials:
as §2

What is called pEC50 is −log10 of the EC50, conventionally taken in molar units. For orientation: CC50 means the concentration that lowers cell viability or growth by half. `Cc1cc(C#N)cc(C)c1Oc1ccnc(SCC(=O)Nc2cccc(Cl)c2)n1`: the pEC50 was 5.10 in data set [1], less than 3.53 in [3] and less than 3.53 in data set [4]. The selectivity ratio in data set [2] is more than 37. In addition, the cytotoxic concentration (CC50) at 96 h in data set [5] was more than 294 µM.
Regarding `Cc1cc(C#N)cc(C)c1Oc1ccnc(SCC(=O)Nc2ccc([N+](=O)[O-])cc2)n1`, the pEC50 in data set [1] was 5.85; in data set [3], less than 3.54; in [4], less than 3.54. Moreover, the selectivity ratio in data set [2] was more than 205. The CC50 at 96 h in [5] was more than 287 µM.
As to `Cc1cc(C#N)cc(C)c1Oc1ccnc(SCC(=O)Nc2cc(Cl)cc(Cl)c2)n1`, the pEC50 in data set [1] is 4.97; in data set [3] it was less than 4.39; in [4] it was less than 4.39. Also, the selectivity ratio in data set [2] was more than 3.7. Besides, in data set [5], the CC50 at 96 h was not below 41 µM.
Consider `Cc1cc(C#N)cc(C)c1Oc1ccnc(SCC(=O)Nc2ccc(S(N)(=O)=O)cc2)n1`, for which the figures for the pEC50 in data set [1], in data set [3] and in data set [4] were 5.10, less than 3.58 and less than 3.58, respectively. The selectivity ratio in data set [2] is more than 34. The CC50 at 96 h in [5] is more than 266 µM.
On to `COc1ccc(NC(=O)CSc2nccc(Oc3c(C)cc(C#N)cc3C)n2)cc1`, for which the figures for the negative-log EC50 (pEC50) in data set [1], in data set [3] and in [4] were 5.14, less than 4.16 and less than 4.16, respectively. Also, the selectivity ratio in [2] was not below 9. Further, the CC50 at 96 h in data set [5] is not below 69 µM.
In general, pIC50 refers to the negative decadic logarithm of the IC50, by convention in mol/L. As for `Cc1cc(C#N)cc(C)c1Oc1ccnc(SCC(=O)Nc2ccccc2Cl)n1`, the pEC50 is 6.62 in data set [1], less than 3.53 in data set [3] and not above 4.96 in data set [4]. In addition, the selectivity ratio in data set [2] is more than 1220. Moreover, the pIC50 in data set [6] was 6.33. Moreover, in [5], the CC50 at 96 h was more than 294 µM. Further, the inhibition entry in [7] is “Active”.
For `Cc1ccnc2c1NC(=O)c1cccnc1N2C1CC1`, the inhibition entry in data set [8] was “Active”.
`Cc1cc(C#N)cc(C)c1Oc1ccnc(SCC(=O)Nc2cccc(F)c2)n1`: the pEC50 was 5.09 in [1], less than 3.51 in data set [3] and less than 3.51 in data set [4]. Also, the selectivity ratio in data set [2] is more than 38. The cytotoxic concentration (CC50) at 96 h in data set [5] was more than 306 µM.
For `Cc1cc(C#N)cc(C)c1Oc1ccnc(SCC(=O)Nc2ccccc2[N+](=O)[O-])n1`, the pEC50 in data set [1] is 6.47; in [3] it was less than 3.54; in [4], less than 3.54. Besides, the selectivity ratio in [2] is more than 844. For the same compound, in data set [6], the pIC50 is 5.93. In addition, the CC50 at 96 h in data set [5] was more than 287 µM. The inhibition result in [7] was “Active”.
As to `Cc1ccc(NC(=O)CSc2nccc(Oc3c(C)cc(C#N)cc3C)n2)cc1`, the values for the negative-log EC50 (pEC50) in data set [1], in [3] and in [4] were 5.29, less than 3.51 and less than 3.51, respectively. The selectivity ratio in data set [2] was more than 61. In addition, in [5], the CC50 at 96 h was more than 309 µM.
Consider `Cc1cc(C#N)cc(C)c1Oc1ccnc(SCC(=O)Nc2ccc(Cl)cc2Cl)n1`, for which the pEC50 was 5.92 in data set [1], less than 3.57 in data set [3] and less than 3.57 in data set [4]. In addition, the selectivity ratio in data set [2] is more than 227. Besides, the CC50 at 96 h in data set [5] is more than 272 µM.
Take `Cc1cc(S(N)(=O)=O)ccc1NC(=O)CSc1nccc(Oc2c(C)cc(C#N)cc2C)n1`: the figures for the pEC50 in data set [1], in data set [3] and in data set [4] were 6.09, less than 4.34 and less than 4.34, respectively. The selectivity ratio in data set [2] was 57. In addition, the pIC50 in [6] is 5.56. In data set [5], the CC50 at 96 h came to 46 µM. In addition, the inhibition result in data set [7] was “Active”.
With `Cc1cc(C#N)cc(C)c1Oc1ccnc(SCC(=O)Nc2ccc(F)cc2)n1`, the pEC50 in data set [1] was 5.10; in data set [3], less than 3.51; in [4], less than 3.51. In data set [2], the selectivity ratio was more than 38. In addition, the CC50 at 96 h in data set [5] was more than 306 µM.
With `NS(=O)(=O)c1ccc(NC(=O)CSc2nnc(Br)n2-c2ccc(C3CC3)c3ccccc23)c(Cl)c1`, the pEC50 in data set [1] is 9.85; in data set [4] it was 9.64. Also, the selectivity ratio in data set [2] stood at 41600. Further, the half-maximal cytotoxic concentration (CC50) at 96 h in data set [5] came out at 5.82 µM.
In the case of `CC(C)Nc1cccnc1N1CCN(C(=O)c2cc3cc(NS(C)(=O)=O)ccc3[nH]2)CC1` [DELAVIRDINE], the selectivity ratio in [2] was more than 67. The negative-log EC50 (pEC50) in data set [4] is less than 4.36. Further, the CC50 at 96 h in data set [5] was more than 44 µM.
Take `Cc1ccccc1NC(=O)CSc1nccc(Oc2c(C)cc(C#N)cc2C)n1`: the pEC50 in data set [1] was 5.23; in [3] it was less than 3.51; in [4], less than 3.51. For the same compound, in data set [2], the selectivity ratio is more than 52. Moreover, the CC50 at 96 h in data set [5] was more than 309 µM.
On to `Cc1cc(C#N)cc(C)c1Oc1ccnc(SCC(=O)Nc2ccc(O)cc2)n1`, for which the pEC50 is 5.08 in data set [1], less than 4.15 in data set [3] and less than 4.15 in data set [4]. The selectivity ratio in data set [2] turned out to be 9. In data set [5], the CC50 at 96 h came to 71 µM.
Take `Cc1cc(C#N)cc(C)c1Oc1ccnc(SCC(=O)Nc2ccc(C#N)cc2)n1`: the values for the pEC50 in [1], in data set [3] and in data set [4] were 5.37, less than 3.52 and less than 3.52, respectively. In data set [2], the selectivity ratio was more than 70. The CC50 at 96 h in data set [5] was more than 301 µM.
Regarding `Cc1cc(C#N)cc(C)c1Oc1ccnc(SCC(=O)Nc2ccc(C#N)cc2F)n1`, the negative logarithm of the EC50 (pEC50) in data set [1] is 5.22; in data set [3] it was less than 3.54; in [4], less than 3.54. Also, the selectivity ratio in data set [2] is more than 48. For the same compound, the CC50 at 96 h in data set [5] is more than 288 µM.
Take `Cc1cc(C#N)cc(C)c1Oc1ccnc(SCC(=O)Nc2ccc(Cl)cc2)n1`: the pEC50 was 5.41 in [1], less than 3.53 in data set [3] and less than 3.53 in data set [4]. The selectivity ratio in data set [2] was more than 75. In addition, the CC50 at 96 h in data set [5] was more than 294 µM.
On to `Cc1cc(C#N)cc(C)c1Oc1nc(Nc2ccc(C#N)cc2)nc(N)c1Br` [ETRAVIRINE], for which, in [9], the inhibition entry was “Active”. Also, in data set [2], the selectivity ratio is more than 1120. For the same compound, the CC50 at 96 h in data set [5] is more than 4.6 µM.
Turning to `Cc1cc(C#N)cc(C)c1Oc1ccnc(SCC(=O)Nc2cccc([N+](=O)[O-])c2)n1`, the pEC50 in [1] was 4.39; in data set [3], less than 3.54; in data set [4], less than 3.54. Besides, the selectivity ratio in data set [2] is more than 7. In addition, the CC50 at 96 h in [5] is more than 287 µM.
As for `Cc1cc(C#N)cc(C)c1Oc1ccnc(SCC(=O)Nc2ccccc2)n1`, the pEC50 in data set [1], in data set [3] and in data set [4] was less than 3.49 throughout. Moreover, the CC50 at 96 h in [5] was more than 320 µM.
With `Cc1cc(C#N)cc(C)c1Oc1ccnc(SCC(=O)Nc2ccc(Cl)c(Cl)c2)n1`, the values for the pEC50 in data set [1], in data set [3] and in data set [4] were 5.28, less than 4.05 and less than 4.05, respectively. The selectivity ratio in data set [2] amounted to 17. Moreover, in [5], the CC50 at 96 h came out at 89 µM.
Consider `Cc1cc(C#N)cc(C)c1Oc1ccnc(SCC(=O)Nc2ccc(Br)cc2)n1`, for which the results for the pEC50 in data set [1], in data set [3] and in data set [4] were 5.85, less than 4.62 and less than 4.62, respectively. Further, the selectivity ratio in data set [2] was found to be 17. In data set [5], the CC50 at 96 h amounted to 24 µM.
